Among the data in ChEMBL document CHEMBL1135918, “Gold(III) complexes with bipyridyl ligands: solution chemistry, cytotoxicity, and DNA binding properties” (J Med Chem, 2002) are IC50 values, retold here.

Bounds are passed on as bounds.

What all share (type): functional, cell-based
Experiment [1] relates to CCRF-CEM. Kind of experiment: Inhibitory effect of Gold(III) complex, [Au(bipy)-(OH)2]-[PF6] on growth of cisplatin-resistant CCRF-CEM/R human tumor cell lines. Put shortly:
(§1)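 Human T-lymphoblastoid leukemia CCRF-CEM/S cells, and CCRF-CEM/R cells selected by continuous exposure to rising cisplatin and kept in 10 µM cisplatin. Exponentially growing cells in RPMI1640 with 10% FCS and antibiotics at 37 °C, 5% CO2. Water-dissolved drugs applied for 72 h, growth read by Coulter counter cell counting. IC50 is 50% growth inhibition versus control.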

For experiment [2], the system named is A2780. Kind of experiment: Inhibitory effect of Gold(III) complex, [Au(bipy)-(OH)2]-[PF6] on growth of cisplatin-sensitive A2780/S human tumor cell lines. Put shortly:
(§2)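 Human ovarian carcinoma cells (A2780/S; A2780/R derived from it by repeated 1 h weekly exposure to 50 µM; SKOV3) grown exponentially in RPMI1640 with 10% FCS and antibiotics at 37 °C, 5% CO2. Drugs dissolved in sterile bidistilled water, 72 h exposure, growth measured by sulforhodamine B assay. IC50 is the concentration inhibiting growth by 50% versus control.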

The test system of experiment [3] is A2780. Briefly: Inhibitory effect of Gold(III) complex, [Au(bipy)-(OH)2]-[PF6] on growth of cisplatin-resistant A2780/R human tumor cell lines. Put shortly: as §2
For experiment [4], the system named is CCRF-CEM. Kind of experiment: Inhibitory effect of Gold(III) complex, [Au(bipy)-(OH)2]-[PF6] on growth of cisplatin-sensitive CCRF-CEM/S human tumor cell lines. The method, boiled down: as §1
For experiment [5], the system named is SK-OV-3. Kind of experiment: Inhibitory effect of Gold(III) complex, [Au(bipy)-(OH)2]-[PF6] on growth of cisplatin-resistant SKOV3 human tumor cell lines. The method, boiled down: as §2
Experiment [6] concerns A2780. Kind of experiment: Inhibitory effect of Gold(III) complex, 2,2' bipy on growth of cisplatin-resistant A2780/R human tumor cell lines. The method, boiled down:
as §2

In experiment [7] the test system is CCRF-CEM. Kind of experiment: Inhibitory effect of Gold(III) complex, 2,2' bipy on growth of cisplatin-sensitive CCRF-CEM/S human tumor cell lines. Put shortly:
as §1

Experiment [8] has as its system A2780. Briefly: Inhibitory effect of Gold(III) complex, 2,2' bipy on growth of cisplatin-sensitive A2780/S human tumor cell lines. The method, boiled down: as §2
Experiment [9] deals with SK-OV-3. Kind of experiment: Inhibitory effect of Gold(III) complex, 2,2' bipy on growth of cisplatin-resistant SKOV3 human tumor cell lines. Put shortly: as §2
The subject of experiment [10] is CCRF-CEM. Briefly: Inhibitory effect of Gold(III) complex, 2,2' bipy on growth of cisplatin-resistant CCRF-CEM/R human tumor cell lines. Put shortly:
as §1

The test system of experiment [11] is CCRF-CEM. Kind of experiment: Inhibitory effect of Gold(III) complex, CDDP on growth of cisplatin-sensitive CCRF-CEM/S human tumor cell lines. The method, boiled down: as §1
Experiment [12] relates to A2780. Briefly: Inhibitory effect of Gold(III) complex, CDDP on growth of cisplatin-resistant A2780/R human tumor cell lines. The method, boiled down: as §2
The test system of experiment [13] is CCRF-CEM. Kind of experiment: Inhibitory effect of Gold(III) complex, CDDP on growth of cisplatin-resistant CCRF-CEM/R human tumor cell lines. The method, boiled down: as §1
Experiment [14] concerns SK-OV-3. Kind of experiment: Inhibitory effect of Gold(III) complex, CDDP on growth of cisplatin-resistant SKOV3 human tumor cell lines. Put shortly: as §2
The test system of experiment [15] is A2780. Kind of experiment: Inhibitory effect of Gold(III) complex, CDDP on growth of cisplatin-sensitive A2780/S human tumor cell lines. Put shortly: as §2
The test system of experiment [16] is CCRF-CEM. Briefly: Inhibitory effect of Gold(III) complex, [Au(bipy-H)(OH)]-[PF6] on growth of cisplatin-resistant CCRF-CEM/R human tumor cell lines. Put shortly:
as §1

Experiment [17] relates to A2780. Briefly: Inhibitory effect of Gold(III) complex, [Au(bipy-H)(OH)]-[PF6] on growth of cisplatin-sensitive A2780/S human tumor cell lines. Put shortly: as §2
In experiment [18] the test system is SK-OV-3. Kind of experiment: Inhibitory effect of Gold(III) complex, [Au(bipy-H)(OH)]-[PF6] on growth of cisplatin-resistant SKOV3 human tumor cell lines. Put shortly: as §2
The subject of experiment [19] is A2780. Briefly: Inhibitory effect of Gold(III) complex, [Au(bipy-H)(OH)]-[PF6] on growth of cisplatin-resistant A2780/R human tumor cell lines. Put shortly: as §2
Experiment [20] has as its system CCRF-CEM. Briefly: Inhibitory effect of Gold(III) complex, [Au(bipy-H)(OH)]-[PF6] on growth of cisplatin-sensitive CCRF-CEM/S human tumor cell lines. Put shortly: as §1

For orientation: IC50 means the midpoint of a concentration-inhibition curve. Low values mean greater potency, high ones weaker potency. Take “pyrido[1',2':3,4]imidazo[1,5-a]pyridinediium-6,6-diol(gold(III)complex) with Phosphorous hexa fluoride”: the IC50 is 58.6 µM in the experiment with CCRF-CEM [1]; 8.8 µM with A2780 [2]; 24.1 µM in the experiment on A2780 [3]; 52.9 µM with CCRF-CEM [4]; 34.4 µM in the experiment on SK-OV-3 [5].
Consider `c1ccc(-c2ccccn2)nc1` [DIPYRIDYL], for which the half-inhibitory concentration (IC50) in the experiment with A2780 [6] was 44.8 µM; in the experiment on CCRF-CEM [7], 51.9 µM; in the experiment with A2780 [8], over 20 µM; in the experiment with SK-OV-3 [9], 41.3 µM; in the experiment with CCRF-CEM [10], 61.7 µM.
As for CISPLATIN, the IC50 with CCRF-CEM [11] was found to be 1 µM; in the experiment with A2780 [12] it was 15.3 µM; in the experiment with CCRF-CEM [13], 14.1 µM; with SK-OV-3 [14] it was 21.6 µM; in the experiment on A2780 [15], 1.3 µM.
Regarding “8,8-dimethyl-8,12b-dihydro-7b,12c-diazoniabenzo[a]aceanthrylen-12b-ol(gold(III)complex) with Phosphorous hexa fluoride”, the concentration for half-maximal inhibition (IC50) with CCRF-CEM [16] is 51.2 µM; in the experiment on A2780 [17] it was 3.3 µM; in the experiment on SK-OV-3 [18], 13.3 µM; in the experiment on A2780 [19] it was 8.2 µM; in the experiment on CCRF-CEM [20] it was 11.9 µM.
